The nature of assay [1]: Inhibition of adenylyl cyclase activity in membranes of the human SH-SY5Y neuroblastoma cell line. The assay is classed as functional, cell-based. On the set-up: concentration or dose not given beside the values. As to conditions: concentration not given here. The method in brief: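 SH-SY5Y membranes (50 µg protein) incubated 15 min at 30 °C with compound at 10 µM final. The mix held 20 mM HEPES pH 7.4, creatine phosphokinase/phosphocreatine, 1 mM phenanthroline, 60 µM IBMX, 0.1 mM GTP and 0.1 mM ATP. Stopped with perchloric acid and neutralized. cAMP measured by [3H]cAMP kit. Reported as % inhibition of basal activity, duplicate, repeated at least three times.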

Assay [2] addresses T1, Mu-type opioid receptor (Cavia porcellus, UniProt P97266). The assay is described as follows: (§1) Binding affinity to displace radioligand [3H]DAMGO on Opioid receptor mu 1 in guinea pig membranes. The assay is classed as cell membranes.
For assay [3], the target named is Kappa-type opioid receptor (Cavia porcellus, UniProt P41144). Kind of assay: Binding affinity to displace radioligand [3H]U-69593 on Opioid receptor kappa 1 in guinea pig membranes. The assay is classed as cell membranes.
Sequence of Kappa-type opioid receptor (P41144 whole entry): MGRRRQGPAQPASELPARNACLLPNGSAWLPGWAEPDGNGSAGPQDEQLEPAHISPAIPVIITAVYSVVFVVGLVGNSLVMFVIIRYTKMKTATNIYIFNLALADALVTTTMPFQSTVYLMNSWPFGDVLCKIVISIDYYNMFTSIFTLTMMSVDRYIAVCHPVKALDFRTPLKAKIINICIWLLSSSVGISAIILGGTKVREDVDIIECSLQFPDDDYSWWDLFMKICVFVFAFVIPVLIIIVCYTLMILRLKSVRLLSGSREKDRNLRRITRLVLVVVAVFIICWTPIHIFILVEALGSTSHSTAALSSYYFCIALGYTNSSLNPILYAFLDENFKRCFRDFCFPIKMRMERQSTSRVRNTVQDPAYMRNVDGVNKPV
Assay [4] has as its target T1, Mu-type opioid receptor. The description is as §1. It is filed as cell membranes. In short, it runs like this: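 Guinea pig brain membranes (500 µg protein) incubated with 12 concentrations of compound and 0.25 nM [3H]DAMGO in 50 mM Tris-HCl pH 7.5, 25 °C, 60 min. Nonspecific binding with 10 µM naloxone. Filtration, washes in cold Tris, scintillation counting. IC50 by log-probit least-squares fit, converted to Ki (Cheng-Prusoff). At least three experiments in triplicate, mean ± SE.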
The source holds these as a separate data set.

Assay [5] in a line: Binding affinity to displace radioligand [3H]naltrindole on Opioid receptor delta 1 in guinea pig membranes.

The values that follow come from ChEMBL document CHEMBL1133652, “Selective protection and functionalization of morphine: synthesis and opioid receptor binding properties of 3-amino-3-desoxymorphine derivatives” (J Med Chem, 2000).

T1 sequence (P97266 whole entry): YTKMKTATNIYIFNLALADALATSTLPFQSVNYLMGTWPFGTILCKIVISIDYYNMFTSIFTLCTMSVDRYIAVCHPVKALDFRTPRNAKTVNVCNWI

By inhibition is commonly meant the change of the read-out against control, counted positive when it falls. One may read the Ki as a dissociation constant, usually derived from enzyme kinetics or from competition with a known ligand. The compound `CNc1ccc2c3c1O[C@H]1[C@@H](O)C=C[C@H]4[C@@H](C2)N(C)CC[C@@]341` gave an inhibition in assay [1] of 29%. Moreover, the Ki at Mu-type opioid receptor [2] was found to be 63 nM; in assay [3], 2800 nM.

With `CN1CC[C@]23c4c5ccc(NCc6ccccc6)c4O[C@H]2[C@@H](O)C=C[C@H]3[C@H]1C5`, in assay [1], the inhibition was 17%. Moreover, the values for the Ki (at Mu-type opioid receptor [2]; in assay [3]) were 33 nM and 3400 nM, respectively.

Take `CN1CC[C@]23c4c5ccc(N)c4O[C@H]2[C@@H](O)C=C[C@H]3[C@H]1C5`: the Ki on Mu-type opioid receptor [4] is 53 nM; in assay [3], 740 nM. Further, the inhibition in assay [1] worked out at 26%.

As to `C[C@@H](NC(=O)[C@@H](N)Cc1ccc(O)cc1)C(=O)NCC(=O)N(C)[C@@H](Cc1ccccc1)C(=O)NCCO`, the inhibition in assay [1] turned out to be 58%.

In assay [5], `C[C@H]1[C@H]2Cc3ccc(Nc4ccccc4)cc3[C@@]1(C)CCN2CC1CC1` returned a Ki of 5.2 nM.

In assay [1], `CN1CC[C@]23c4c5ccc(Nc6ccccc6)c4O[C@H]2[C@@H](O)C=C[C@H]3[C@H]1C5` came in with an inhibition of 44%. The figures for the Ki (at Mu-type opioid receptor [2]; in assay [3]) were 59 nM and 240 nM, respectively.

Take `CN(C)c1ccc2c3c1O[C@H]1[C@@H](O)C=C[C@H]4[C@@H](C2)N(C)CC[C@@]341`: in assay [1], the inhibition is 13%. The Ki amounted to 240 nM at Mu-type opioid receptor [2] and 290 nM in assay [3].

Consider `C[C@H]1[C@H]2Cc3ccc(N)cc3[C@@]1(C)CCN2CC1CC1`, for which the values for the Ki (on Mu-type opioid receptor [2]; in assay [3]) were 1.8 nM and 1.2 nM, respectively.
